Rows were chosen to be rich in hits. Some 1.9% of all compounds tested hit in one or more screens of this group.
MBD2 DNA inh: inhibitors of MBD2 binding to methylated DNA, primary screen, biochemical, TR-FRET, DNA-binding domain, human. MBD2 binding to methylated oligonucleotide. inhibition, % at 4.4 µM. actives 0.31% (n = 370,000); in the data active means inhibition above about 13%
LEDGF integ inh: blockers of LEDGF/p75-dependent integrase strand transfer – biochemical, TR-FRET, high throughput, primary screen | inhibition, % at 3.7 µM | actives 0.64% (n = 370,000) | TR-FRET IN-LEDGF/p75 DNA integration, Eu/Cy5;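 active means inhibition above the screen-wide mean plus 3 SD, cut at about 13% in these data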;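 further: signal is the Cy5 over europium emission ratio at 671 and 618 nm; 0% = plate median of compound wells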
Rin1-Abl PPI inh: inhibitors of Rin1-Abl protein binding, primary screen, biochemical, TR-FRET | Tyrosine-protein kinase ABL1 (Homo sapiens) + Ras and Rab interactor 1 (Homo sapiens), … | actives 0.4% (n = 360,000) | inhibition, % at 7.35 µM; in the data active means inhibition above about 5%, passing the limit was not always enough
TDP2 inh: human TDP2 enzyme inhibitors, primary screen, biochemical, epi absorbance, recombinant enzyme; T5PNP hydrolysis, p-nitrophenol absorbance 415 nm; inhibition, % at 12.8 µM; actives 0.34% (n = 370,000);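 active means inhibition above the mean of all tested compounds plus 3 SD, set per campaign, cut at about 25% in these data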;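 further: 0% = DMSO with enzyme and 100% = buffer with substrate but no TDP2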
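Evaluation: % inhibition relative to enzyme-containing and enzyme-free wells. Material: recombinant human TDP2. Benchmarks: enzyme-free and DMSO wells. Timing: enzyme reaction with compound for 2 h at 37 °C. Compound dosing: 12.8 µM only. Measured by: p-Nitrophenol epi absorbance. Reagent: T5PNP substrate at 5 mM, a TopII-DNA adduct mimic. Replication: single well per compound.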
UHRF1 MBD2 ctr: UHRF1 methylated DNA binding inhibitors, primary screen, counter-screen for MBD2 inhibitor project, biochemical, TR-FRET, human UHRF1, single concentration. actives 0.75% (n = 370,000). E3 ubiquitin-protein ligase UHRF1 (Homo sapiens), Q96T88. AID 687016, 2013. inhibition, % at 4.4 µM. UHRF1 binding to methylated oligo; in the data active means inhibition above about 21%;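 further: UHRF1 SRA domain binding a hemimethylated CpG hairpin DNA probe; 0% = median of test compound wells and 100% = reference inhibitor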
Target sequence (Q96T88 whole entry, looked up, the tested form may be a part): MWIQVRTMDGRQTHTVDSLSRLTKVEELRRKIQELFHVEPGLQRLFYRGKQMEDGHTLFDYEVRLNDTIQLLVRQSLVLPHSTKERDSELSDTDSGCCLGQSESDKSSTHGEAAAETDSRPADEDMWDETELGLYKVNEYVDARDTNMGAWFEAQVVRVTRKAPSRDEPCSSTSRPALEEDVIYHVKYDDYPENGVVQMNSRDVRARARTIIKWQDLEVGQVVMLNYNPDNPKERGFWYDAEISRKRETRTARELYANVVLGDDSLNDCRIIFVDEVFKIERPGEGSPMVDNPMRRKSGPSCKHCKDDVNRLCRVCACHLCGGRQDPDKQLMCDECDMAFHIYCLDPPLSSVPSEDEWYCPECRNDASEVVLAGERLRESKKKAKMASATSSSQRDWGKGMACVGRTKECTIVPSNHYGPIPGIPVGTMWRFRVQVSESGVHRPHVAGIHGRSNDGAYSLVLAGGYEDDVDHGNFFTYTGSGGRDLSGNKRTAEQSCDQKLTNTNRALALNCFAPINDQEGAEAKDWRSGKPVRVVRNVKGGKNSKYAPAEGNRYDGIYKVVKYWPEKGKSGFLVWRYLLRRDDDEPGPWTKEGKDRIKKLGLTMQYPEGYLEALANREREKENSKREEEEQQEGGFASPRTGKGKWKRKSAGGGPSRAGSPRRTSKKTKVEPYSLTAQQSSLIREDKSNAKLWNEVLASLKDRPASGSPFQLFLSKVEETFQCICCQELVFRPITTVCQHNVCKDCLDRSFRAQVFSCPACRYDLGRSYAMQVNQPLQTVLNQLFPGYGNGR
Rin1-Abl confirm: Rin1-Abl binding inhibitor retest, confirmation, biochemical, TR-FRET; shares compounds with Rin1-Abl PPI inh; purified proteins; inhibition, % at 7.35 µM; actives 49% (n = 1,300); AID 602124, 2011
GFP quencher: GFP fluorescence inhibitors and quenchers, artefact control for Rin1-Abl interaction inhibitor project, biochemical | shares compounds with Rin1-Abl PPI inh | inhibitors/quenchers counterscreen | inhibition, % at 6.75 µM | actives 8.5% (n = 1,300);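 further: ABL1-eGFP fusion protein alone without its partner RIN1-SBP; 0% = protein with vehicle and 100% = wells lacking protein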
GFP quench dose: GFP fluorescence inhibitors and quenchers, dose response, artefact control for Rin1-Abl interaction inhibitor project, biochemical; GFP fluorescence interference/quenching counterscreen; shares compounds with Rin1-Abl PPI inh; IC50, µM; 230 tested, under 10 active; call rule not given here;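 further: ABL1-eGFP fusion protein alone without its RIN1 binding partner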
* = called active by the depositor; · = no result shown. Unless noted, no stated cut-off is given here; in the data, active means inhibition above about 6.5%; inactive means the rest.

SMILES	MBD2 DNA inh	LEDGF integ inh	Rin1-Abl PPI inh	TDP2 inh	UHRF1 MBD2 ctr	Rin1-Abl confirm	GFP quencher	others
COc1ccc(C(=O)OCC(=O)c2ccc(C3CCCCC3)cc2)cc1	4	1	0	9	1	·	·
CCOC(=O)N1CCN(S(=O)(=O)c2ccc(OC)c(Cl)c2Cl)CC1	-2	0	-1	-1	-1	·	·
Cc1ccc(S(=O)(=O)Nc2c(C)n(C)n(-c3ccccc3)c2=O)cc1C(=O)OC(C)C(=O)c1ccccc1 (configuration not stated)	-3	-2	5	-5	0	·	·
O=C(NCc1ccncc1)Nc1ccccc1	2	0	54*	-4	0	-1	-1
CC(C)N1CC2(CC(c3ccccc3F)=NO2)CN1C(=O)c1ccc(C(C)(C)C)cc1 (configuration not stated)	0	0	2	-11	1	·	·
Cc1cccc(N2C(=O)C(CC(=O)Nc3cccc(F)c3)N(CCc3ccncc3)C2=O)c1 (configuration not stated)	6	-10	5.3*	-11	5	0	-1
COC(=O)c1c(NC(=O)c2ccccc2F)sc(C(=O)N2CCOCC2)c1C	0	-1	0	16	-2	·	·
C#CCOCCOCCOCCNc1nc(N2CCN(C(=O)CCCCCCCCCCNC(=O)[C@H](CCCCN)n3cc(CCO)nn3)CC2)nc(N2CCN(C(=O)CCCCCCCCCCNC(=O)[C@H](CCCCN)n3cc(CCO)nn3)CC2)n1	·	·	19*	·	·	20*	1
O=C(Nc1nc(-c2ccccn2)cs1)c1cc2ccccc2o1	1	-6	-2	0	17	·	·
CN(CC(=O)Nc1ccccc1Br)C(=O)Cn1[nH]c(=O)c2ccccc2c1=O	-5	1	-2	1	-1	·	·
COc1ccc(S(=O)(=O)N2CCCC2)c(Cl)c1Cl	8	2	9.9*	-2	5	-1	-1
COc1ccc(CN(C)CC2CCCN(CCc3ccccc3C)C2)cc1O (configuration not stated)	4	1	2	-1	0	·	·
COC(=O)[C@]12C[C@H](CC(=O)NCCCCc3ccccc3)C(=O)N(Cc3ccccc3)C1=C[C@H](COCc1ccccc1)O[C@@H]2C	-3	-4	·	-8	1	·	·
CCc1nn(CC(=O)N2CCC(C(N)=O)CC2)c(=O)c2cc3occc3n12	1	2	12*	-4	1	-1	0
CCCCN(C)C(=O)c1ccc(Nc2nc(C(N)Cc3ccc(C(F)(F)F)cc3)cs2)nc1 (configuration not stated)	9	6	8.1*	-6	5	5	-1
CC(=O)N1c2ccc(S(=O)(=O)N3CCC(C(=O)NCCc4ccc(Cl)cc4)CC3)cc2CC1C (configuration not stated)	-1	-2	9.8*	8	0	-1	-1
COc1ccc2ncc(S(=O)(=O)c3ccccc3)c(N3CCC4(CC3)OCCO4)c2c1	-4	1	8.2*	-7	3	4	1
COc1ccc(N2CCN(c3nc4c(c(=O)n(C)c(=O)n4C)n3Cc3ccccc3)CC2)cc1	8	3	5.8*	-2	1	7.7*	0
O=C(NCc1ccc(F)cc1)C1CCN(S(=O)(=O)N2CCOCC2)CC1	1	1	8.4*	-6	0	1	1
O=C(NCCNC(=O)c1ccco1)c1ccc(F)cc1	-1	-3	3	18	4	·	·
O=C(CSC1=NNC(c2ccccn2)S1)Nc1ccccc1 (configuration not stated)	-3	-4	6.5*	1	-6	-6	3
O=C(CSc1nc2scc(-c3ccco3)c2c(=O)n1-c1ccccc1)N1CCOCC1	3	2	-9	-13	-3	·	·
Cc1ccc2c(c1)N(CCCC(=O)N(C)Cc1ccc(F)cc1)C(=O)CO2	-6	8	·	-3	0	·	·
CC(=O)Nc1ccc(S(=O)(=O)N2CCC(C(=O)NCCC(=O)Nc3nccs3)CC2)cc1	3	-3	11*	5	0	6	0
CCC(CO)Nc1cccc2c1S(=O)(=O)N(Cc1cn(Cc3ccc(Cl)cc3)nn1)Cc1ccccc1O2 (configuration not stated)	-4	3	·	-11	8	·	·
SMILES	MBD2 DNA inh	LEDGF integ inh	Rin1-Abl PPI inh	TDP2 inh	UHRF1 MBD2 ctr	Rin1-Abl confirm	GFP quencher	others
CC(Sc1n[nH]c(-c2cccs2)n1)C(=O)N1CCCC1 (configuration not stated)	2	0	1	-11	-2	·	·
O=C(c1ccc(Cl)c(Cl)c1)N1CCC(=O)N(C(COCc2cccc(C(F)(F)F)c2)Cc2ccccc2)CC1 (configuration not stated)	-2	-2	23*	-6	0	24*	-1
CCCC(=O)N1CCC(NS(=O)(=O)c2ccc3c(c2)CCN3C(C)=O)CC1	7	2	·	-5	0	·	·
COc1cc(C2CC=C(C(=O)O)C(c3ccccc3F)N2S(=O)(=O)c2ccc(C)cc2)cc(OC)c1OC (configuration not stated)	-5	1	·	-4	0	·	·
Cc1nc(CN2CCCCC2)cc(=O)[nH]1	6	1	9.8*	-5	-2	1	-3
COC(=O)C(C(=O)OC)C(c1ccccc1)C(C(=O)c1ccccc1)[N+](=O)[O-] (configuration not stated)	0	-1	0	-14	1	·	·
CCOC(=O)C1(CCOC)CCN(Cc2cnc(-c3cccc(C)c3)nc2)CC1	5	5	1	-2	0	·	·
Cc1c(NC(=O)c2cccc(NC(=O)Cc3c(F)cccc3Cl)c2)c(=O)n(-c2ccccc2)n1C	-1	-1	2	-2	0	·	·
Cc1ccc(C(=O)Nc2ccc(O)cc2C(=O)O)cc1	-7	-6	11*	-2	-4	13*	0
COP(N)(=O)C(CC(C)C)NC(=O)OCc1ccccc1 (configuration not stated)	-1	-2	·	7	-3	·	·
CC12CCC(=O)N1C(C(=O)Nc1nnc(SCc3ccccc3F)s1)CS2 (configuration not stated)	3	0	32*	-7	4	52*	-1	GFP quench dose=>68
O=C(OCCc1cc2ccccc2c(=O)o1)N1CCOCC1	-1	2	12*	-1	5	2	-4
COc1ccc(CCC(=O)Nc2c(-c3ccc(N(C)C)cc3)[nH][nH]c2=O)cc1	12	28*	32*	60*	17	40*	-2	GFP quench dose=>68
